# The source made the active and inactive calls. No cut-off for these calls is given here.
# Key:
# Format in all cases: cell-based
# COS-1 [1] = assay: Induction of necrosis in Chlorocebus aethiops COS1 cells assessed as LDH release at 1 to 30 uM after 24 hrs by LDH assay relative to control; details: cos-1, 24 h
# Method in brief: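 COS-1 cells in DMEM with 10% FBS at 37 °C, 5% CO₂, plated 10 000/well and exposed next day to 1–30 μM for 24 h. Medium samples mixed with NAD, iodonitrotetrazolium, lactate and phenazine methosulfate in 0.2 M Tris-HCl pH 8.2, 30 min at room temperature. Stopped with acetic acid, A490 read and normalized to maximal and spontaneous release.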
# [2] = target: Homeobox protein Nkx-2.5 (Mus musculus) (UniProt P42582); assay: Modulation of mouse NKX2-5 expressed in Chlorocebus aethiops COS1 cells harboring 3xHA reporter gene assessed as protein-induced transcriptional activity at 10 uM after 24 hrs by luciferase reporter gene assay relative to control
# Method in brief: (§1)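 COS-1 cells seeded 14 000/well and grown overnight. Transfection for 6 h in serum- and antibiotic-free medium with pGL3-3xHA reporter (100 ng/well) and pMT2-NKX2-5 (25 ng/well), Fugene 6 1:3. Compound or 0.1% DMSO vehicle for 24 h, then luciferase luminescence. Triplicate wells with Grubbs outlier removal, % of control.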
# [3] = target: T1, GATA4/NKX2-5 (Mus musculus) (UniProt Q08369+P42582); assay: Modulation of mouse GATA4/mouse NKX2-5 protein-protein interaction expressed in Chlorocebus aethiops COS1 cells harboring 3xHA reporter gene assessed as transcriptional synergy at 10 uM after 24 hrs by luciferase reporter gene assay relative to control
# Method in brief: (§2)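 COS-1 cells seeded 14 000/well, grown overnight, then transfected for 6 h in serum- and antibiotic-free medium with pGL3-3xHA reporter (three NKX2-5 sites, 100 ng/well) plus pMT2-GATA4 and pMT2-NKX2-5 (total 50 ng/well), Fugene 6 at 1:3 DNA/reagent. Compound or 0.1% DMSO vehicle for 24 h, then luminescence read. Triplicates, Grubbs outliers removed, expressed as % of control.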
# [4] = target: Transcription factor GATA-4 (Mus musculus) (UniProt Q08369); assay: Inhibition of mouse GATA4 expressed in Chlorocebus aethiops COS1 cells harboring NP-112 reporter gene assessed as BNP promoter-driven transcriptional activity at 10 uM after 24 hrs by luciferase reporter gene assay relative to control; design: scale not given: the % may be the effect or the level left
# Method in brief: (§3)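 GATA reporter assay: COS-1 cells (14 000/well, overnight) transfected 6 h serum/antibiotic-free with NP-112 reporter (tandem GATA sites plus rat BNP minimal promoter, 100 ng/well) and pMT2-GATA4 (25 ng/well), Fugene 6 1:3. Treated 24 h with compound or 0.1% DMSO. Luminescence read; triplicates, Grubbs outliers removed, % of control.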
# [5] = target: Transcription factor GATA-4 (Mus musculus) (UniProt Q08369); assay: Enhancement of mouse GATA4 expressed in Chlorocebus aethiops COS1 cells harboring NP-112 reporter gene assessed as BNP promoter-driven transcriptional activity at 10 uM after 24 hrs by luciferase reporter gene assay relative to control; method in brief: as §3
# [6] = target: T1, GATA4/NKX2-5 (Mus musculus); assay: Inhibition of mouse GATA4/mouse NKX2-5 protein-protein interaction expressed in Chlorocebus aethiops COS1 cells harboring 3xHA reporter gene assessed as transcriptional synergy at 10 uM after 24 hrs by luciferase reporter gene assay relative to control; design: scale not given: the % may be the effect or the level left; method in brief: as §2
# [7] = target: Homeobox protein Nkx-2.5 (Mus musculus) (UniProt P42582); assay: Inhibition of mouse NKX2-5 expressed in Chlorocebus aethiops COS1 cells harboring 3xHA reporter gene assessed as protein-induced transcriptional activity at 10 uM after 24 hrs by luciferase reporter gene assay relative to control; design: scale not given: the % may be the effect or the level left; method in brief: as §1
# COS-1 [8] = assay: Cytotoxicity against Chlorocebus aethiops COS1 cells assessed as reduction in cell viability at 10 uM after 24 hrs by MTT assay relative to control; details: cos-1, 24 h
# Method in brief: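 COS-1 cells plated 10 000/well, exposed next day for 24 h (range 1–30 μM). Incubated with 0.5 mg/mL MTT for 2 h at 37 °C, formazan dissolved in DMSO, A550 minus A650 background. Means of 2–3 independent experiments with triplicate wells, % of vehicle-treated cells; toxic if viability fell >10% at 10 μM.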
# COS-1 [9] = assay: Cytotoxicity against Chlorocebus aethiops COS1 cells assessed as reduction in cell viability at 10 uM after 24 hrs by CellTiter-Glo Luminescent Cell Viability assay relative to control; details: cos-1, 24 h
# Method in brief: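 Intracellular ATP read-out (CellTiter-Glo) in COS-1 cells plated and treated as for MTT, 24 h exposure, doxorubicin as positive control. Plates equilibrated 30 min at room temperature, washed with PBS, reagent added, mixed 2 min, 15 min at room temperature, then luminescence. Mean + SEM of three independent experiments, % of vehicle-treated cells.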
# [10] = target: Homeobox protein Nkx-2.5 (Mus musculus) (UniProt P42582); assay: Enhancement of mouse NKX2-5 expressed in Chlorocebus aethiops COS1 cells harboring 3xHA reporter gene assessed as protein-induced transcriptional activity at 10 uM after 24 hrs by luciferase reporter gene assay relative to control; method in brief: as §1
# [11] = target: Transcription factor GATA-4 (Mus musculus) (UniProt Q08369); assay: Modulation of mouse GATA4 expressed in Chlorocebus aethiops COS1 cells harboring NP-112 reporter gene assessed as BNP promoter-driven transcriptional activity at 10 uM after 24 hrs by luciferase reporter gene assay relative to control; method in brief: as §3
# [12] = target: T1, GATA4/NKX2-5 (Mus musculus); assay: Enhancement of mouse GATA4/mouse NKX2-5 protein-protein interaction expressed in Chlorocebus aethiops COS1 cells harboring 3xHA reporter gene assessed as transcriptional synergy at 10 uM after 24 hrs by luciferase reporter gene assay relative to control; method in brief: as §2
# [13] = target: T2, GATA4/NKX2-5 (Rattus norvegicus) (UniProt P46152+O35767); assay: (§4) Modulation of GATA4/NKX2-5 protein-protein interaction in neonatal Wistar rat cardiomyocytes harboring -534/+4 bp rat BNP proximal promoter assessed as reduction in BNP-promoter driven activity at 10 to 30 preincubated for 1 hr followed by hypertrophic agonist endothelin-1 and measured after 24 hrs by luminescence method
# Method in brief: (§5)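 Neonatal ventricular myocytes from 2–3-day-old Wistar rats, 50 000/well, cultured 18–20 h in DMEM/F12 with 10% FBS. Transfected 24 h in serum-free CSFM with pGL3-BNP (−534/+4 promoter, 100 ng/well), Fugene 6 1:3. Compound or 0.1% DMSO added in CSFM, endothelin-1 1 h later, luminescence after 24 h. Mean + SD, n = 3; ANOVA with Tukey or Games–Howell.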
# [14] = target: T2, GATA4/NKX2-5 (Rattus norvegicus); assay: as §4, with “hypertrophic response” for “BNP-promoter driven activity”, “at” for “at 10 to”; method in brief: as §5
# [15] = target: T2, GATA4/NKX2-5 (Rattus norvegicus); assay: as §4, with “increase” for “reduction”; method in brief: as §5
# Sequence of Homeobox protein Nkx-2.5 (Mus musculus) (P42582 whole entry): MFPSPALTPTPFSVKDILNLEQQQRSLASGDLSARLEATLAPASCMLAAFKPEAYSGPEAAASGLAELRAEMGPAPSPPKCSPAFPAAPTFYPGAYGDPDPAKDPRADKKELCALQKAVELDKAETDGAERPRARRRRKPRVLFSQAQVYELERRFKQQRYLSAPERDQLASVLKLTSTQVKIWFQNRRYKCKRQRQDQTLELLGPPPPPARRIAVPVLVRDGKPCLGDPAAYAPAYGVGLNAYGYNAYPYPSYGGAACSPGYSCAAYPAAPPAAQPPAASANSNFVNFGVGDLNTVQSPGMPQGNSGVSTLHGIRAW
# Sequence of Transcription factor GATA-4 (Mus musculus) (Q08369 whole entry): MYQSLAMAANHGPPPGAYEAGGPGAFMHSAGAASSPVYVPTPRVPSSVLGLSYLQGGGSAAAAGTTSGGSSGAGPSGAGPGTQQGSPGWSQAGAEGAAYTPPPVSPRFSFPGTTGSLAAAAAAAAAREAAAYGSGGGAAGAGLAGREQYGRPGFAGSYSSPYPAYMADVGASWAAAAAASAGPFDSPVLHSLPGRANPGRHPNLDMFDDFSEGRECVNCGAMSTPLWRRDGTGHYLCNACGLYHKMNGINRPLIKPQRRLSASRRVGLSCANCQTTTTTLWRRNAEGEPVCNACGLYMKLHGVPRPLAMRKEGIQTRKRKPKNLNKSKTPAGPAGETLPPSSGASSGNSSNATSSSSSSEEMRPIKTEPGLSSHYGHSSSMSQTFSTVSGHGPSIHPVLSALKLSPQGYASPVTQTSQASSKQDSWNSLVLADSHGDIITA
Compound,Activity [3],Activity [4],Activity [5],Activity [6],Activity [7],Activity (COS-1 [1]),Activity (COS-1 [8]),also measured
CCN(CC)c1ccc(NC(=O)c2cnc(SC)n2-c2ccc(F)cc2)cc1,52%,45%,–,–,–,< 8%,–,Activity [2]: 65%
Cc1onc(-c2ccccc2)c1COc1ccc(C(=O)OCCC#N)cc1,–,41%,–,26%,29%,< 8%,> 10%,Activity (COS-1 [9]): > 10%
CC(=O)N(Cc1ccc(N(C)C)cc1)c1c(-c2ccccc2)noc1C,–,47%,–,28%,–,< 8%,> 10%,–
Cc1cc(-c2onc(C)c2C(=O)Nc2ccc3oc(-c4ccccc4)cc(=O)c3c2)no1,–,–,120%,–,–,–,–,Activity [10]: 110%
CCN(CC)c1ccc(NC(=O)c2cc(C)oc2-c2ccccc2)cc1,35%,–,–,–,–,< 8%,> 10%,Activity [2]: 37%; Activity [11]: 49%
CCN(c1ccc(NC(=O)c2cnsc2)cc1)C(C)C,–,20%,–,12%,11%,–,–,Activity [13]: Active; Activity [14]: Active
CCN(CC)c1ccc(NC(=O)c2c(C)noc2-c2ccccc2)cc1,–,–,–,29%,29%,< 8%,> 10%,–
CC(=O)COC(=O)c1ccc(OCc2c(-c3ccccc3)noc2C)cc1,37%,44%,–,–,–,< 8%,> 10%,Activity [2]: 41%
CCN(CC)c1ccc(NC(=O)c2cnc3ncccn23)cc1,–,–,130%,–,–,< 8%,–,Activity [12]: 140%; Activity [10]: 120%
COc1ccc(-c2cc(NC(=O)c3ccc(C(C)(C)C)cc3)n[nH]2)cc1,–,40%,–,–,–,< 8%,–,Activity (COS-1 [9]): Non-Toxic
CCN(c1ccc(NC(=O)c2c(C)noc2-c2cc(C)on2)cc1)C(C)C,–,–,120%,–,–,–,–,–
CN(C)c1ccc(/N=C/c2c[nH]nc2-c2ccc(F)cc2)cc1,–,–,120%,–,–,–,–,Activity [10]: 140%
CCN(CC)c1ccc(NC(=O)c2csc([N+](=O)[O-])c2)cc1,25%,23%,–,25%,26%,< 8%,–,–

# More lines, main results first:
Activity [3],Activity [4],Activity [5],Activity [6],Activity [7],Compound,Activity (COS-1 [1]),Activity (COS-1 [8]),also measured
98%,–,110%,–,–,Cc1onc(-c2ccccc2)c1C(=O)Nc1ccc(C(=O)OCCCC#N)cc1,–,–,Activity [2]: 97%
–,38%,–,–,34%,CCN(CC)c1ccc(NC(=O)c2c(-c3ccccc3)nnn2CCc2ccccc2)cc1,< 8%,–,–
–,43%,–,22%,34%,CCC(=O)N(Cc1ccc(N(CC)CC)cc1)c1c(-c2ccccc2)noc1C,< 8%,> 10%,Activity (COS-1 [9]): > 10%
50%,–,–,–,–,CCN(CC)c1ccc(NC(=O)c2c(-c3ccccc3)noc2C)cc1,< 8%,–,Activity [2]: 49%; Activity [11]: 62%; Activity (COS-1 [9]): > 10%
65%,–,–,–,–,CCN(CC)c1ccc(NC(=O)c2c(-c3cccc([N+](=O)[O-])c3)noc2C)cc1,< 8%,Non-Toxic,–
–,–,120%,–,–,CC(C)c1ccc(NC(=O)c2noc3c2CCc2sccc2-3)cc1,–,–,Activity [12]: 130%
100%,–,140%,–,–,CCN(CC)c1ccc(NC(=O)c2cc(C)oc2-c2cc(C)on2)cc1,–,–,Activity [2]: 110%
–,–,220%,–,–,Cc1onc(-c2ccccc2)c1C(=O)N(C1=NC(C)CS1)c1ccc(Cl)cc1 (stereo not drawn),< 8%,–,Activity [12]: 170%; Activity [10]: 110%; Activity [15]: Active; Activity (COS-1 [9]): Non-Toxic
–,–,–,27%,16%,CCN(CC)c1ccc(NC(=O)c2cnsc2)cc1,< 8%,–,Activity [11]: 48%; Activity (COS-1 [9]): Non-Toxic
–,41%,–,25%,31%,CCN(c1ccc(NC(=O)c2c(C)noc2-c2ccccc2)cc1)C(C)C,< 8%,> 10%,–
99%,–,130%,–,–,CCN(CC)c1ccc(NC(=O)c2cn(C)nc2-c2cc(C)on2)cc1,–,–,Activity [2]: 93%
33%,–,–,–,–,CCN(CC)c1ccc(NC(=O)c2csc(C)c2-c2ccccc2)cc1,< 8%,Non-Toxic,Activity [2]: 39%; Activity [11]: 58%
–,–,–,24%,21%,CCN(CC)c1ccc(NC(=O)c2c(C)noc2-c2snnc2C)cc1,< 8%,> 10%,Activity [11]: 68%; Activity [15]: Active
100%,–,140%,–,–,CCc1noc(C)c1C(=O)Nc1ccc(N(CC)CC)cc1,–,–,Activity [10]: 160%

# — ChEMBL document CHEMBL4321800, “Synthesis, Identification, and Structure-Activity Relationship Analysis of GATA4 and NKX2-5 Protein-Protein Interaction Modulators” (J Med Chem, 2019)
